Results reported in ChEMBL document CHEMBL4622968, “Discovery of [1,2,4]triazolo[4,3-a]pyridines as potent Smoothened inhibitors targeting the Hedgehog pathway with improved antitumor activity in vivo” (Bioorg Med Chem, 2020).
The source made the active and inactive calls. The calls are words filed in the database; no cut-off is given here.

What was measured:
MDA-MB-468 [1] = experiment: Induction of cell cycle arrest in human MDA-MB-468 cells assessed as cell accumulation at G2/M phase incubated for 48 hrs by propidium iodide staining-based flow cytometric analysis; format: functional
Method in brief: (§1)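 Cells were seeded at 1.2×10^5 per well and treated for 48 h (MDA-MB-468: 14, 28, 56 μM). Cells were fixed in 75% ethanol at −20 °C overnight, stained with PI and analysed by flow cytometry. Mean ± S.D. of three independent experiments versus DMSO.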

[2] = Inhibition of hedgehog pathway in mouse NIH/3T3 cells harboring GRE-Luc assessed as inhibition of SAG-induced Hh signaling pathway by dual luciferase reporter gene assay; format: cell-based; conditions: NIH3T3
Method in brief: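 NIH3T3 cells co-transfected with 8×3' Gli-BS-delta51-Luc II firefly reporter and pRL-TK Renilla plasmid; after 24 h treated with compounds plus SAG (pathway activator). Gli luciferase normalized to Renilla (dual-luciferase read-out); IC50 = concentration halving normalized signal; mean ± S.D. of 3–5 separate experiments.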

MDA-MB-468 [3] = experiment: Antiproliferation activity against human MDA-MB-468 cells assessed as reduction in cell viability incubated for 72 hr by MTT assay; format: functional, cell-based; conditions: MDA-MB-468, 72 h
Method in brief: (§2)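 MTT assay. Cells were plated overnight and exposed to a range of concentrations for 72 h. MTT was then added for 4 h and absorbance read at 570 nm. Inhibition% = [(control − compound)/(control − blank)] × 100. IC50 was fitted from the curves. Mean ± S.D. of 3–5 separate experiments. RPMI 1640 + 10% FBS; MCF10A in DMEM/F12 with 5% horse serum, EGF, hydrocortisone, insulin and cholera toxin.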

MCF7 = experiment: Antiproliferation activity against human MCF7 cells assessed as reduction in cell viability incubated for 72 hrs by MTT assay; format: functional, cell-based; conditions: MCF7, 72 h; method in brief: as §2
HeLa = experiment: Antiproliferation activity against human HeLa cells assessed as reduction in cell viability incubated for 72 hrs by MTT assay; format: functional, cell-based; method in brief: as §2
MDA-MB-468 [4] = experiment: Induction of cell cycle arrest in human MDA-MB-468 cells assessed as cell accumulation at G2/M phase at 14 uM incubated for 48 hrs by propidium iodide staining-based flow cytometric analysis (reference value: 26.66 %); format: functional; method in brief: as §1
MDA-MB-468 [5] = experiment: Induction of cell cycle arrest in human MDA-MB-468 cells assessed as cell accumulation at G0/G1 phase at 28 uM incubated for 48 hrs by propidium iodide staining-based flow cytometric analysis (reference value: 38.94 %); format: functional; method in brief: as §1
MDA-MB-468 [6] = experiment: Induction of cell cycle arrest in human MDA-MB-468 cells assessed as cell accumulation at G2/M phase at 28 uM incubated for 48 hrs by propidium iodide staining-based flow cytometric analysis (reference value: 26.66 %); format: functional; method in brief: as §1
MDA-MB-468 [7] = experiment: Induction of cell cycle arrest in human MDA-MB-468 cells assessed as cell accumulation at G0/G1 phase at 56 uM incubated for 48 hrs by propidium iodide staining-based flow cytometric analysis (reference value: 38.94 %); format: functional; method in brief: as §1
MDA-MB-468 [8] = experiment: Induction of cell cycle arrest in human MDA-MB-468 cells assessed as cell accumulation at S phase at 56 uM incubated for 48 hrs by propidium iodide staining-based flow cytometric analysis (reference value: 34.20 %); format: functional; method in brief: as §1
MDA-MB-468 [9] = experiment: Induction of cell cycle arrest in human MDA-MB-468 cells assessed as cell accumulation at G2/M phase at 56 uM incubated for 48 hrs by propidium iodide staining-based flow cytometric analysis (reference value: 26.66 %); format: functional; method in brief: as §1
MDA-MB-468 [10] = experiment: Induction of apoptosis in human MDA-MB-468 cells assessed as increase in apoptosis incubated for 48 hrs by annexin-V-FITC/PI staining based flow cytometric method; format: functional, cell-based
MDA-MB-468 [11] = experiment: Induction of apoptosis in human MDA-MB-468 cells assessed as necrotic cells at 14 uM incubated for 48 hrs by annexin-V-FITC staining based flow cytometric method (reference value: 1.52 %); format: functional
MDA-MB-468 [12] = experiment: Induction of apoptosis in human MDA-MB-468 cells assessed as late apoptotic cells at 14 uM incubated for 48 hrs by annexin-V-FITC staining based flow cytometric method (reference value: 0.99 %); format: functional
MDA-MB-468 [13] = experiment: Induction of apoptosis in human MDA-MB-468 cells assessed as necrotic cells at 28 uM incubated for 48 hrs by annexin-V-FITC staining based flow cytometric method (reference value: 1.52 %); format: functional
MDA-MB-468 [14] = experiment: Induction of apoptosis in human MDA-MB-468 cells assessed as necrotic cells at 56 uM incubated for 48 hrs by annexin-V-FITC staining based flow cytometric method (reference value: 1.52 %); format: functional
MDA-MB-468 [15] = experiment: Induction of apoptosis in human MDA-MB-468 cells assessed as late apoptotic cells at 56 uM incubated for 48 hrs by annexin-V-FITC staining based flow cytometric method (reference value: 0.99 %); format: functional
Protein smoothened [16] = target: T1, Protein smoothened (Homo sapiens, UniProt Q99835); experiment: Binding affinity to recombinant human Smo receptor assessed as association rate constant by SPR analysis
Method in brief: (§3)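 Surface plasmon resonance with recombinant Smo protein, run in PBS at a flow rate of 2 μL/s and 4 °C. Analytes were injected at 2.5, 5 and 10 μM. The chip was regenerated with 0.5% SDS:glycine-HCl pH 2.0 (1:1). ka, kd, Rmax, KA and KD came from a global fit of the sensorgrams.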

Protein smoothened [17] = target: T1, Protein smoothened; experiment: Binding affinity to recombinant human Smo receptor assessed as dissociation rate constant by SPR analysis; method in brief: as §3
Protein smoothened [18] = target: T1, Protein smoothened; experiment: Binding affinity to recombinant human Smo receptor assessed as association constant at equilibrium by SPR analysis
MDA-MB-468 [19] = experiment: Induction of apoptosis in human MDA-MB-468 cells assessed as decrease in Bcl2 protein expression level incubated for 1 hr by Western blot analysis; format: functional, cell-based
MDA-MB-468 [20] = experiment: Induction of apoptosis in human MDA-MB-468 cells assessed as increase in Bax protein expression level incubated for 1 hr by Western blot analysis; format: functional, cell-based
[21] = Acute toxicity in Kunming mouse assessed as mortality at 3453 mg/kg, ig observed for 14 days relative to control; format: organism-based; conditions: in vivo, po, read-out: Activity
Method in brief: (§4)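 Kunming mice, groups of 5 female and 5 male per dose, dosed once by gavage at graded doses; mortality recorded over 14 days as dead/treated and percent. LD50 derived by improved Karber's method: LD50 = lg^-1[xm − i(ΣP − 0.5)], xm log of maximal dose, i log ratio of neighbouring doses; 95% confidence intervals given.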

[22] = Acute toxicity in Kunming mouse assessed as mortality at 4552 mg/kg, ig observed for 14 days relative to control; format: organism-based; conditions: in vivo, po, read-out: Activity; method in brief: as §4
[23] = Acute toxicity in Kunming mouse assessed as mortality at 5226 mg/kg, ig observed for 14 days relative to control; format: organism-based; conditions: in vivo, po, read-out: Activity; method in brief: as §4
MDA-MB-468 [24] = experiment: Antitumour activity against human MDA-MB-468 cells xenografted in BALB/c mouse assessed as reduction in tumour volume at 80 mg/kg, ig measured every 2 days for 21 days relative to control; format: functional; set-up: scale not given: the % may be the effect or the level left
Method in brief: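 Female BALB/c nude mice, 6–8 weeks old, were given subcutaneous flank injections of 1.0×10^7 MDA-MB-468 cells in 0.2 ml PBS. At 100 mm³ tumours they were randomized, five per group. Daily gavage in saline with 0.1% Tween 80 at 80 or 100 mg/kg, or vehicle alone. Tumour volume measured every 2 days and body weight daily. Tumours excised and weighed at day 21.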

T1 sequence (Q99835 whole entry): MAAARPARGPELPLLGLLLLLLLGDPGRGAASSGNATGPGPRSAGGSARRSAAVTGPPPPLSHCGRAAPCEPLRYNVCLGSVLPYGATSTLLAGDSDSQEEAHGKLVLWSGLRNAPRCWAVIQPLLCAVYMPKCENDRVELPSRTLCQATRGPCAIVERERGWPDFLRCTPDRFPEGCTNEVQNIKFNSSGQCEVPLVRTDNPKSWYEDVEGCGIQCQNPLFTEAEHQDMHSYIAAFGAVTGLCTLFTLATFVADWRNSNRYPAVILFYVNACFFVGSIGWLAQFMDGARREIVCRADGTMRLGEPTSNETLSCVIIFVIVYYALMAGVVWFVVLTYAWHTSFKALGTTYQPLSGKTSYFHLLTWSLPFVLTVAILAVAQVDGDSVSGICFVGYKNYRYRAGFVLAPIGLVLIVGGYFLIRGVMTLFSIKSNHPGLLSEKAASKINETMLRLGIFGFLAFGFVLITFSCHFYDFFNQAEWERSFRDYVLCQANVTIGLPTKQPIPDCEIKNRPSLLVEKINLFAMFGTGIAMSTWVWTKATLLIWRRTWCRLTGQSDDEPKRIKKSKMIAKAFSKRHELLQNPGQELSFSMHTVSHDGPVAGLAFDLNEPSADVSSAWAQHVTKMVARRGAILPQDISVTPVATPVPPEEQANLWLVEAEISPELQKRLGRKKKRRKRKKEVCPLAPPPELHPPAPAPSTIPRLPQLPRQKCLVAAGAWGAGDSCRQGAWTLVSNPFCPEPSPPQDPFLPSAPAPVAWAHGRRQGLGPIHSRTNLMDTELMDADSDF

Structure (SMILES): O=C(Nc1ccc(Cl)c(-c2nnc3c(Cl)cccn23)c1)c1ccc(Cl)nc1Cl
- Activity (MDA-MB-468 [1]): Dose-dependent effect
- IC50 [2]: 0.09 µM
- IC50 (MDA-MB-468 [3]): 28.6 µM
- IC50 (MCF7): 61.5 µM
- IC50 (HeLa): 66.3 µM
- Activity (MDA-MB-468 [4]): 86%
- Activity (MDA-MB-468 [5]): 29.86%
- Activity (MDA-MB-468 [6]): 39.75%
- Activity (MDA-MB-468 [7]): 29%
- Activity (MDA-MB-468 [8]): 44%
- Activity (MDA-MB-468 [9]): 42.57%
- Activity (MDA-MB-468 [10]): Dose-dependent effect
- Activity (MDA-MB-468 [11]): 9.4%
- Activity (MDA-MB-468 [12]): 7.15%
- Activity (MDA-MB-468 [13]): 9.86%
- Activity (MDA-MB-468 [14]): 9.06%
- Activity (MDA-MB-468 [15]): 24.1%
- Ka (Protein smoothened [16]): 360 M⁻¹ s⁻¹
- Kdiss (Protein smoothened [17]): 0.00375 ×10⁻³ /s
- KA (Protein smoothened [18]): 9.71 ×10⁷ /M
- Activity (MDA-MB-468 [19]): Active
- Activity (MDA-MB-468 [20]): Active
- mortality at 336 h [21]: 30%
- mortality at 336 h [22]: 60%
- mortality at 336 h [23]: 70%
- Activity (MDA-MB-468 [24]): 64.97%
